The text below walks through data of ChEMBL document CHEMBL1165881, “Synthesis and cytotoxicity evaluation of (tetrahydro-beta-carboline)-1,3,5-triazine hybrids as anticancer agents” (Eur J Med Chem, 2010).

The test system of experiment [1] is MCF7. In words: Induction of apoptosis in human MCF7 cells assessed as DNA fragmentation at 0.25 uM after 24 hrs. Format: functional, cell-based. A digest of the protocol: (§1)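 Treated 24 h with 0.25–0.74 range. Then 1 × 10^5 cells trypsinized, PBS-washed (4 °C, pH 7.4), lysed 10 min on ice (10 mM Tris-HCl pH 7.4, 10 mM EDTA, 0.5% SDS). RNase A 1 h at 37 °C, then proteinase K 4 h at 50 °C. DNA ethanol/sodium acetate precipitated, run on 1.5% agarose with ethidium bromide, viewed under UV.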

Experiment [2] relates to MCF7. Put plainly: Induction of apoptosis in human MCF7 cells assessed as DNA fragmentation at 0.74 uM after 24 hrs. Format: functional, cell-based. In outline: as §1
The test system of experiment [3] is MDA-MB-231. In words: Induction of apoptosis in human MDA-MB-231 cells assessed as DNA fragmentation at 0.25 uM after 24 hrs. In kind it is functional, cell-based. In outline:
as §1

Experiment [4] relates to MDA-MB-231. In words: Induction of apoptosis in human MDA-MB-231 cells assessed as DNA fragmentation at 0.74 uM after 24 hrs. In kind it is functional, cell-based. In outline:
as §1

Experiment [5] deals with MCF7. Put plainly: Induction of apoptosis in human MCF7 cells assessed as appearance of fragmented nuclei at 0.5 uM after 24 hrs by Hoechst staining. Format: functional, cell-based. A digest of the protocol:
(§2)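 1 × 10^4 cells grown on coverslips, treated 24 h, PBS-washed, fixed in 4% paraformaldehyde 15 min. Stained with Hoechst at 1.0 ug/ml for 15 min at 4 °C, washed, mounted, and examined by fluorescence microscopy; untreated cells as control.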

The test system of experiment [6] is MCF7. In words: Induction of apoptosis in human MCF7 cells assessed as appearance of fragmented nuclei at 0.74 uM after 24 hrs by Hoechst staining. Format: functional, cell-based. In outline: as §2
The subject of experiment [7] is MDA-MB-231. In words: Induction of apoptosis in human MDA-MB-231 cells assessed as appearance of fragmented nuclei at 0.5 uM after 24 hrs by Hoechst staining. Format: functional, cell-based. A digest of the protocol:
as §2

In experiment [8] the test system is MDA-MB-231. In words: Induction of apoptosis in human MDA-MB-231 cells assessed as appearance of fragmented nuclei at 0.74 uM after 24 hrs by Hoechst staining. In kind it is functional, cell-based. In outline:
as §2

Experiment [9] concerns MDA-MB-231. In words: Cell cycle arrest in human MDA-MB-231 cells assessed as accumulation at G1 phase at o.74 uM after 24 hrs using propidium iodide staining by flow cytometry. In kind it is functional. A general note: A flow cytometer gives signals particle by particle.
In experiment [10] the test system is MDA-MB-231. Put plainly: Cell cycle arrest in human MDA-MB-231 cells assessed as accumulation at S phase at o.74 uM after 24 hrs using propidium iodide staining by flow cytometry. Format: functional.
Experiment [11] concerns MDA-MB-231. Put plainly: Cell cycle arrest in human MDA-MB-231 cells assessed as accumulation at G2 phase at o.74 uM after 24 hrs using propidium iodide staining by flow cytometry. In kind it is functional.
In experiment [12] the test system is MCF7. Put plainly: Cytotoxicity against human MCF7 cells after 72 hrs by MTT assay. Format: functional, cell-based. To be noted: mcf7; read-out: IC50. In outline:
(§3)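 Seeded at 5000–10000 cells/well, incubated at 37 °C in CO2 with compounds at a range of concentrations, controls included, in triplicate wells. After 72 h, MTT solution (5 mg/mL) added; absorbance read at 540 nm. % cytotoxicity = 100 × [1 − (X/R1)] versus control absorbance; IC50 by nonlinear regression. Values are means of at least two independent experiments, three determinations each.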

Experiment [13] deals with SW-620. Put plainly: Cytotoxicity against human SW620 cells after 72 hrs by MTT assay. Format: functional, cell-based. Conditions: sw-620; read-out: IC50. A digest of the protocol:
as §3
For orientation: Formazan colour is commonly taken as a measure of viable cells.

Experiment [14] relates to DU-145. In words: Cytotoxicity against human DU145 cells after 72 hrs by MTT assay. In kind it is functional, cell-based. Conditions: du-145; read-out: IC50. A digest of the protocol:
as §3

Experiment [15] relates to KB. Put plainly: Cytotoxicity against human KB cells after 72 hrs by MTT assay. In kind it is functional, cell-based. Conditions: kb. In outline: as §3
In experiment [16] the test system is PA-1. In words: Cytotoxicity against human PA1 cells after 72 hrs by MTT assay. Format: functional, cell-based. Conditions: pa-1; read-out: IC50. A digest of the protocol: as §3
Experiment [17] relates to K562. Put plainly: Cytotoxicity against human K562 cells after 72 hrs by MTT assay. To be noted: Homo sapiens, K562, 72 h; read-out: IC50. In kind it is functional, cell-based. A digest of the protocol: as §3
In experiment [18] the test system is MIA PaCa-2. In words: Cytotoxicity against human MIAPaCa2 cells after 72 hrs by MTT assay. In kind it is functional, cell-based. To be noted: mia paca-2; read-out: IC50. In outline:
as §3

The test system of experiment [19] is A549. In words: Cytotoxicity against human […] cells after 72 hrs by MTT assay. To be noted: a549; read-out: IC50. Format: functional, cell-based. A digest of the protocol:
as §3

Experiment [20] can be described thus: Cytotoxicity against mouse NIH/3T3 cells after 72 hrs by MTT assay. Format: cell-based, NIH3T3. To be noted: nih3t3; read-out: IC50. A digest of the protocol:
as §3

Experiment [21] has as its system MCF7. In words: Cell cycle arrest in human MCF7 cells assessed as accumulation at G1 phase at 0.5 uM after 24 hrs using propidium iodide staining by flow cytometry. Format: functional.
Experiment [22] has as its system MCF7. Put plainly: Cell cycle arrest in human MCF7 cells assessed as accumulation at S phase at 0.5 uM after 24 hrs using propidium iodide staining by flow cytometry. In kind it is functional.
For experiment [23], the system named is MCF7. In words: Cell cycle arrest in human MCF7 cells assessed as accumulation at G2 phase at 0.5 uM after 24 hrs using propidium iodide staining by flow cytometry. Format: functional.
In experiment [24] the test system is MCF7. In words: Cell cycle arrest in human MCF7 cells assessed as accumulation at G1 phase at o.74 uM after 24 hrs using propidium iodide staining by flow cytometry. Format: functional.
The subject of experiment [25] is MCF7. Put plainly: Cell cycle arrest in human MCF7 cells assessed as accumulation at S phase at o.74 uM after 24 hrs using propidium iodide staining by flow cytometry. In kind it is functional.
For experiment [26], the system named is MCF7. In words: Cell cycle arrest in human MCF7 cells assessed as accumulation at G2 phase at o.74 uM after 24 hrs using propidium iodide staining by flow cytometry. In kind it is functional.
Experiment [27] deals with MDA-MB-231. Put plainly: Cell cycle arrest in human MDA-MB-231 cells assessed as accumulation at G1 phase at 0.5 uM after 24 hrs using propidium iodide staining by flow cytometry. Format: functional.
Experiment [28] concerns MDA-MB-231. Put plainly: Cell cycle arrest in human MDA-MB-231 cells assessed as accumulation at S phase at 0.5 uM after 24 hrs using propidium iodide staining by flow cytometry. In kind it is functional.
Experiment [29] deals with MDA-MB-231. Put plainly: Cell cycle arrest in human MDA-MB-231 cells assessed as accumulation at G2 phase at 0.5 uM after 24 hrs using propidium iodide staining by flow cytometry. In kind it is functional.

pIC50: −log10 of the molar value. Calls of active or inactive are those of the source. The calls are words filed in the database; no cut-off is given here.

As to `COC(=O)[C@@H]1Cc2c([nH]c3ccccc23)[C@@H](c2ccc(OC)cc2)N1c1nc(N2CCN(C)CC2)nc(N2CCN(C)CC2)n1` [listing 1 of 2 here], the outcome in [1], in experiment [2], in [3], in experiment [4], in experiment [5] and in experiment [6] was Active. Further, the result in experiment [7] and in experiment [8] was Active.

With `COC(=O)[C@@H]1Cc2c([nH]c3ccccc23)[C@@H](c2ccc(OC)cc2)N1c1nc(N2CCN(C)CC2)nc(N2CCN(C)CC2)n1` [listing 2 of 2 here], the Activity in experiment [9] is listed as 65.11%; in [10] it was 21.91%; in experiment [11], 12.98%; in experiment [21], 64.4%; in experiment [22] it was 35.5%; in experiment [23], 0.09%. Besides, the Activity in experiment [24] worked out at 76.68%; in experiment [25], 0.12%; in experiment [26] it was 23.2%; in [27], 64.63%; in experiment [28] it was 22.74%; in experiment [29], 12.63%. Besides, the pIC50 in [12] is 6.13; in experiment [13], 5.87; in experiment [14], 5.17; in experiment [15], 5.09; in experiment [16], 5.74; in [17], 5.34. The pIC50 in experiment [18] was 5.64; in experiment [19], 5.68; in experiment [20] it was 5.71.

The term pIC50 denotes the IC50 on a negative log10 scale, so that one unit is a factor of ten.
